Data published in ChEMBL document CHEMBL3865803, “Bicyclic octahydrocyclohepta[b]pyrrol-4(1H)one derivatives as novel selective anti-hepatitis C virus agents” (Eur J Med Chem, 2016).
pEC50: −log10 of the molar value.

Columns and labels:
Hepatitis C virus [1] = assay: Antiviral activity against HCV genotype 2a infected in human Huh7.5-FGR-JC1-Rluc2A replicon cells assessed as inhibition of viral RNA replication incubated for 48 hrs by luciferase reporter gene assay; format: functional, cell-based, Hepacivirus hominis; conditions: Huh-7, 48 h
Procedure, shortened: (§1)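 EC50 from concentration-response in replicon cells (gt1b firefly, gt2a Renilla luciferase reporter) maintained with G418. Compound added 12 h post-seeding (~1 × 10^4 cells/well), 48 h exposure, DMSO 1% final. Luciferase was compared with DMSO controls; the value is the mean ± SD of three independent 8-12 point quarter-log dilution series, calculated with CalcuSyn.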

[2] = Selectivity index, ratio of CC50 for human Huh7.5 cells to EC50 for HCV genotype 2a infected in human Huh7.5-FGR-JC1-Rluc2A replicon cells; set-up: species or system Huh-7
Hepatitis C virus [3] = assay: Antiviral activity against HCV genotype 1b infected in human Huh7/Rep-Feo1b replicon cells assessed as inhibition of viral RNA replication measured after 48 hrs by luciferase reporter gene assay; format: functional, cell-based, Hepacivirus hominis; conditions: Huh-7, 48 h; procedure, shortened: as §1
Hepatitis C virus [4] = assay: Antiviral activity against HCV genotype 1b infected in human Huh7/Rep-Feo1b replicon cells assessed as inhibition of viral RNA replication at 50 uM measured after 48 hrs by luciferase reporter gene assay relative to control; format: functional, Hepacivirus hominis; conditions: Huh-7, 48 h
Procedure, shortened: (§2)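 Replicon cells (gt1b firefly luciferase; gt2a Renilla luciferase) in DMEM/10% FBS with G418, ~1 × 10^4 cells/well, dosed 12 h after seeding with 50 µM compound or DMSO (1% final) for 48 h at 37 °C. Cells were PBS-washed and luciferase read; % inhibition was taken versus DMSO-treated cells, mean±SD, n=3.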

Hepatitis C virus [5] = assay: Antiviral activity against HCV genotype 2a infected in human Huh7.5-FGR-JC1-Rluc2A replicon cells assessed as inhibition of viral RNA replication at 50 uM measured after 48 hrs by luciferase reporter gene assay relative to control; format: functional, Hepacivirus hominis; conditions: Huh-7, 48 h; procedure, shortened: as §2
[6] = Selectivity index, ratio of CC50 for human Huh7.5 cells to EC50 for HCV genotype 1b infected in human Huh7/Rep-Feo1b replicon cells; set-up: species or system Huh-7
[7] = Cytotoxicity against human Huh7.5 cells measured after 48 hrs by MTS assay; format: toxicity, cell-based, Huh-7; conditions: Huh7.5 cells
Procedure, shortened: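 Parental Huh7.5 cells were treated 12 h after seeding with 8-10 dilutions of compound or DMSO (1% final) for 48 h at 37 °C. Viability was read by MTS bioreduction to formazan. CC50 is the concentration halving the MTS signal, mean ± SD of three independent experiments.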

Hepatitis C virus [8] = assay: Antiviral activity against Hepatitis C virus genotype 1b infected in human MH14 cells assessed as inhibition of viral RNA replication after 48 hrs by quantitative RT-PCR analysis; format: functional, cell-based
Procedure, shortened: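 MH-14 cells carrying HCV subgenomic replicons, in 12-well plates, were treated with a range of concentrations or DMSO 12 h after seeding. Cellular HCV RNA was quantified by qRT-PCR with HCV-specific primers, using β-actin primers as reference.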

pEC50 (Hepatitis C virus [1]) | pEC50 (Hepatitis C virus [3]) | pEC50 (Hepatitis C virus [8]; MH14, 48 h) | Structure (SMILES) | Ratio CC50/EC50 [2] | inhibition at 50 µM (Hepatitis C virus [4]) [%] | inhibition at 50 µM (Hepatitis C virus [5]) [%] | Ratio CC50/EC50 [6] | CC50 at 48 h [7] [µM] | inhibition (Hepatitis C virus [8]; Hepacivirus hominis)
4.82 | 4.60 | – | CCOC(=O)[C@@H]1C[C@@H]2/C(=N/O)CCCC[C@@H]2N1S(=O)(=O)c1ccc(C)cc1 (racemic) | 13.1 | 63 | 66 | 7.9 | > 200 | –
5.35 | 5.74 | 5.42 | CCOC(=O)[C@@H]1C[C@@H]2/C(=N/Nc3ccccc3)CCCC[C@@H]2N1S(=O)(=O)c1ccc(C)cc1 (racemic) | 44.2 | 88 | 70 | 112.4 | > 200 | Dose-dependent effect
4.59 | 4.57 | – | CCOC(=O)[C@@H]1C[C@@H]2[C@@H](OC(C)=O)CCCC[C@@H]2N1S(=O)(=O)c1ccc(C)cc1 (racemic) | 7.7 | 60 | 73 | 7.3 | > 200 | –
4.94 | 4.84 | – | CCOC(=O)[C@@H]1C[C@@H]2/C(=N/NC(N)=S)CCCC[C@@H]2N1S(=O)(=O)c1ccc(C)cc1 (racemic) | 17.3 | 66 | 58 | 14 | > 200 | –
